Shown are actives, neighbours in structure and some others; about 4.8% of the full set was active somewhere.
697 NFkB inh: inhibitors of the PMA/ionomycin-induced NF-kB reporter in 697 B cells; 697 B-cell NF-kB luciferase reporter, 16 h; inhibition, % at 4 µM; 330,000 tested, 0.33% active; AID 435022; in the data active means inhibition above about 35%
HSF1 activator: increases HSF-1 driven luciferase reporter signal; NIH3T3-HGL HSF-1 luciferase reporter, MG132, 8 h; 100% = twice DMSO control signal; 300,000 tested, 1.7% active; activation, % at 9 µM;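 active means mean replicate activation of at least 50% with a set share of replicates each reaching 50%; inconclusive means only one of those two conditions met; inactive means mean below 50% and too few replicates reaching it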
GPR7 antag: antagonists of human GPR7 (neuropeptides B/W receptor 1); P48145; GPR7-expressing cells, fluorescence antagonist assay; inhibition, % at 4.4 µM; 290,000 tested, 1.1% active; AID 1861; in the data active means inhibition above about 16%, passing the limit was not always enough;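 further: cells stimulated with the agonist NPW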
Target sequence (P48145 whole entry, looked up): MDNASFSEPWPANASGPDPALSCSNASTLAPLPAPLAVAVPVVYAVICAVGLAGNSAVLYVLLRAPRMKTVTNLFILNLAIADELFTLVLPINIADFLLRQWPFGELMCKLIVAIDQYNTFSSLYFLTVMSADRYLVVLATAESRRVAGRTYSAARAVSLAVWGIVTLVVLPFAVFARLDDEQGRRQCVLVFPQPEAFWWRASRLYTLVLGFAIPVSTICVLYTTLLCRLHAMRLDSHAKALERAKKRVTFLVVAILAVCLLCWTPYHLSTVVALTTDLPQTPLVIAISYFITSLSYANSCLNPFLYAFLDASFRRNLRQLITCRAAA
T cruzi inh: T. cruzi replication inhibition | T. cruzi beta-gal in NIH3T3, luminescence, 90 h | inhibition, % (test concentration not listed) | 300,000 tested, 1.4% active;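 active means mean inhibition across valid replicates above about 55%, limit read from the data; inconclusive means mean below that limit but half or more replicates reach it; inactive means mean below it, under half of replicates reach it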;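 further: signal also drops with host cell toxicity which is not excluded here; higher percent means less beta-gal luminescence so fewer parasites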
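System: NIH/3T3 fibroblasts plus reporter T. cruzi. Medium: DMEM plus 2% FBS. Probe or stimulus: 5000 reporter trypomastigotes per well. Compound: single 50 nL compound addition per well in DMSO. Incubation: co-culture of at least 90 h after 3 h attachment. Detection: GalScreen β-gal luminescence, detergent lysis, 60 min. Evaluation: parasite load inhibition, %.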
HSF1 inh: HSF1 inhibition. NIH3T3-HGL HSE-luciferase, MG132-induced, luminescence 8 h; active compounds read low. activity change, negative = inhibition, % at 7.5 µM (by protocol). 300,000 tested, 0.77% active. AID 2098;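 active means more than half of replicate wells show activity change below -50%, luminescence cut by over half; inconclusive means some wells, but at most half, below -50%; inactive means no replicate well below -50%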;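 further: luciferase reports HSF-1 transcriptional activity via heat shock element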
Jurkat NFkB inh: inhibitors of the PMA/ionomycin-induced NF-kB reporter in Jurkat cells | PMA/ionomycin-induced NF-kB luciferase reporter, luminescence | inhibition, % at 4 µM | 330,000 tested, 0.53% active | AID 435003; in the data active means inhibition above about 50%
Each line names hits and unclear results; the compound was inactive in the other large screens.

CCC(=O)OC1(c2ccccc2)C(C)CN(C)CC1C (stereo unspecified)	none
CC1(C)CN=C(NCc2ccccc2)S1	none (no result: 697 NFkB inh, Jurkat NFkB inh)
COc1ccc(-[n+]2c(-c3ccccc3)cc(-c3ccccc3)cc2-c2ccccc2)cc1	none (no result: GPR7 antag)
CCC1(OC(=O)CN)C(=O)OCc2c1cc1n(c2=O)Cc2cc3ccccc3nc2-1 (stereo unspecified)	T cruzi inh 61 (no result: 697 NFkB inh, Jurkat NFkB inh)
CC(C)OCCCNC(=O)c1c(N)n(CC2CCCO2)c2nc3ccccc3nc12 (stereo unspecified)	GPR7 antag 15
COC(=O)CC1=C(C(=O)OC)C2(C(=O)N(C)c3ccccc32)C(C#N)=C(N)O1 (stereo unspecified)	none
COc1ccc(NS(=O)(=O)c2ccc(OCC(=O)N3CCN(C)CC3)cc2)cc1Cl	T cruzi inh 58
O=C(CCl)Nc1nccs1	none
CCOC(=O)c1c(NC(=O)c2c(N)n(CCCOC)c3nc4ccccc4nc23)sc2c1CCCC2	T cruzi inh 64
O=[N+]([O-])c1ccc(N2CCNCC2)cc1N1CCCCCC1	none
CN[C@@H]1C[C@@H](c2ccc(Cl)c(Cl)c2)c2ccccc21	GPR7 antag 47
CC(=O)NNC(=O)CN1C(=O)CN=C(c2ccccc2)c2cc(Br)ccc21	none
CN1CCN(C(=O)COc2ccc(N(C)S(=O)(=O)c3ccc(F)cc3)cc2)CC1	T cruzi inh 79
Nc1c(C(=O)NCCCc2ccccc2)c2nc3ccccc3nc2n1Cc1cccs1	T cruzi inh 58
CC[n+]1c(-c2ccccc2)c2cc(N)ccc2c2ccc(N)cc21	none (no result: 697 NFkB inh, GPR7 antag, T cruzi inh, Jurkat NFkB inh)
Cc1cc(-c2ccccc2)cc(-c2ccccc2)[n+]1CCc1ccccc1	T cruzi inh 59 (no result: GPR7 antag)
CC(C)OP(=O)(O)NC(=O)c1ccccc1	none
CCn1nc(/C=C/c2ccccc2)nc2c(=O)n(C)c(=O)nc1-2	T cruzi inh 60 (no result: HSF1 activator, HSF1 inh)
CCCNC(=O)c1c(N)n(CC2CCCO2)c2nc3ccccc3nc12 (stereo unspecified)	none
CCN1CCN(Cc2ccc(OC(F)(F)F)cc2)CC1	none
CN1CCN(c2ccc([N+](=O)[O-])c(N3CCCCC3)c2)CC1	T cruzi inh 79
O=C(Cc1ccccc1)Oc1ccccc1N1C(=O)CCC1=O	HSF1 inh -62
C/C1=C\[C@@H](C)C/C=C/[C@H]2[C@@H]3O[C@]3(C)[C@@H](C)[C@H]3[C@H](Cc4c[nH]c5ccccc45)NC(=O)[C@]32C(=O)/C=C/C(=O)[C@@H]1O	HSF1 activator 111
CSc1nnc(C2CCNCC2)n1C	none
Cc1c(/C=N/O)c2ccccc2n1C	none
C=CCN1CCc2cccc3c2[C@H]1Cc1ccc(O)c(O)c1-3	HSF1 activator 95
Oc1ccc(-[n+]2c(-c3ccccc3)cc(-c3ccccc3)cc2-c2ccccc2)cc1	none (no result: GPR7 antag)
COC12C(COC(N)=O)C3=C(C(=O)C(C)=C(N)C3=O)N1CC1C2N1C (stereo unspecified)	T cruzi inh 58
CC(C)(C)C(O)C(Oc1ccc(Cl)cc1)n1cncn1 (stereo unspecified)	T cruzi inh 60
CC(NCc1ccc(Cl)c(Cl)c1)C(O)c1ccccc1 (stereo unspecified)	none
O=C1NC(=O)N(CCNc2ncc(C(F)(F)F)cc2Cl)C(=O)C1/C=N/OCc1c(F)cccc1Cl (stereo unspecified)	none
Cc1cccc(CSc2nc3c(cc2C#N)CN(C)CC3)c1	T cruzi inh 59
CCn1c(O)c(C=Nc2ccc(N3CCOCC3)cc2)c(=O)n(CC)c1=S	none
CC[C@@]1(O)C(=O)OCc2c1cc1n(c2=O)Cc2cc3c(NC(=O)CN)cccc3nc2-1	none
CCC1(CC)C(=O)N(C)C(=O)NC1=NC	none
O=[N+]([O-])c1ccc(-[n+]2c(-c3ccccc3)cc(-c3ccccc3)cc2-c2ccccc2)cc1	T cruzi inh 57
C=CP(=O)(O)c1ccccc1	none
CC(=Nc1ccc2c(c1)CCC2)c1c(O)n(-c2ccccc2)c(=O)[nH]c1=O	none
O=C(Cc1ccccc1)Oc1ccc(N2C(=O)CCC2=O)cc1	none
COC1=CC=C2[C@H]3Cc4ccc(OC)c5c4[C@@]2(CCN3C)[C@H]1O5	none
COC(=O)C1=C(c2cc3ccccc3s2)C[C@@H]2CC[C@H]1N2C(=O)NCc1ccco1	none (no result: GPR7 antag)
CCCCCn1c(N)c(C(=O)NCc2cccs2)c2nc3ccccc3nc21	none
CCOCCCn1c(N)c(C(=O)Nc2sc3c(c2C(=O)OC)CCCC3)c2nc3ccccc3nc21	none
CC[C@@]1(O)C(=O)OCc2c1cc1n(c2=O)Cc2cc3ccccc3nc2-1	T cruzi inh 56 (no result: 697 NFkB inh, Jurkat NFkB inh)
CN1CCN(c2ccc([N+](=O)[O-])c3cccnc23)CC1	T cruzi inh inconclusive, HSF1 inh -57
Oc1ccc(C2=CCNCC2)cc1O	none (no result: GPR7 antag)
CCCCn1c(NC(=O)c2ccco2)c(C(=O)OCC)c2nc3ccccc3nc21	HSF1 activator 71
Cc1ncc(CN2CCCC(C(=O)c3ccc(C(C)(C)C)cc3)C2)s1 (stereo unspecified)	none
COP(=O)(OC)C1(Nc2ccc(C)cc2)CCCCC1	none
CCCNS(=O)(=O)c1ccc(OCC(=O)N2CCN(C)CC2)cc1	none
CCOC(C[n+]1c(-c2ccccc2)cc(C)cc1-c1ccccc1)OCC	none (no result: GPR7 antag)
COc1ccc(NC(=O)N2C[C@@H]3C[C@@H](C2)c2cccc(=O)n2C3)c(OC)c1	none
C[n+]1c(-c2ccccc2)cc(-c2ccc(O)cc2)cc1-c1ccccc1	none
CCCCn1c(N)c(C(=O)NCc2cccs2)c2nc3ccccc3nc21	T cruzi inh 55
CC1(C)CN=C(Nc2nc3ccccc3s2)S1	HSF1 activator 54
O=S(=O)(c1ccc(Cl)cc1)N1CCCCC1c1cccnc1 (stereo unspecified)	T cruzi inh 71
CN1CCN(C(=O)COc2ccc(S(=O)(=O)N(C)Cc3ccccc3)cc2)CC1	T cruzi inh 61
O=C(CCCN1CCC2(CC1)C(=O)NCN2c1ccccc1)c1ccc(F)cc1	GPR7 antag 102
CCCCCCOc1ccc(CN2CCN(CC)CC2)cc1	T cruzi inh 65 (no result: HSF1 activator, HSF1 inh)
CCOc1ccc(-c2cc(C)[n+](CCO)c(-c3ccc(OCC)cc3)c2)cc1	T cruzi inh 72
Cc1ccc(NS(=O)(=O)c2ccc(OCC(=O)N3CCN(C)CC3)cc2)cc1	none
CCCc1nc2ccc(Br)cc2c(=O)n1-c1ccc([N+](=O)[O-])c(C(F)(F)F)c1	T cruzi inh 56
CC12CNCC(C)(CNC1)C2O (stereo unspecified)	none
CCc1nc2ccc(Br)cc2c(=O)n1-c1ccccc1C(F)(F)F	none
O=[N+]([O-])c1ccc(N2CCCC2)c2ccncc12	HSF1 inh -60
CCn1c(O)c(C=Nc2ccc(N3CCOCC3)c(Br)c2)c(=O)n(CC)c1=S	HSF1 inh -67
